Data: ChEMBL document CHEMBL3124890, “SAR studies on trisubstituted benzimidazoles as inhibitors of Mtb FtsZ for the development of novel antitubercular agents” (J Med Chem, 2013)
Converted amounts (≈) assume the structure as drawn.

Assays:
[1] = test system: Mycobacterium tuberculosis; test: […]; type: functional
Outline: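 Strains were grown at 37 °C in 7H9 Middlebrook broth with 10% OADC, 0.05% Tween and 0.2% glycerol. Compounds were dissolved in DMSO and serially diluted 2-fold, then bacteria were added. Plates were incubated 6 days at 37 °C, then 24 h more with Alamar Blue. MIC was the lowest concentration (μg/mL) that prevented the colour change. Run in triplicate.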

Vero = test: Cytotoxicity against Vero cells after 3 days by Alamar Blue assay; type: cell-based; details: Chlorocebus sabaeus, 72 h
Outline: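 Vero (African green monkey kidney epithelial) cells were grown without CO₂ in L15 with antibiotics and heat-inactivated calf serum. Cells in medium with 2X Alamar Blue were added at 1.3×10^4 cells/well to 2-fold serial drug dilutions. Plates were incubated 3 days at 37 °C, and IC50 was calculated per the manufacturer's directions.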

Structure (SMILES)	MIC ([1]; H37Rv, 144 h) [µg/mL]	IC50 (Vero) [µg/mL]	MIC ([1]; W210, 144 h) [µg/mL]
O=C(Nc1cc2nc(C3CCCCC3)[nH]c2cc1N1CCCC1)c1ccc(Br)cc1	1.56 (≈ 3.34 µM)	> 100	–
CCCCOC(=O)Nc1cc2nc(C3CCCCC3)[nH]c2cc1N(CCC)CCC	6.25 (≈ 15.1 µM)	> 100	–
CCN(CC)c1cc2[nH]c(C3CCCCC3)nc2cc1NC(=O)NCc1ccccc1	> 100	> 100	–
COc1ccc(C(=O)Nc2cc3nc(C4CCCCC4)[nH]c3cc2N(C)C)cc1	0.31 (≈ 0.79 µM)	> 100	–
O=C(CCc1ccccc1)Nc1cc2nc(C3CCCCC3)[nH]c2cc1N1CCCC1	12.5 (≈ 30 µM)	> 100	–
CCN(CC)c1cc2[nH]c(C3CCCCC3)nc2cc1NC(=O)c1ccc(OC(F)(F)F)cc1	> 100	> 100	–
COCCOC(=O)Nc1cc2nc(C3CCCCC3)[nH]c2cc1N1CCCC1	3.13 (≈ 8.1 µM)	> 100	–
CCN(CC)c1cc2[nH]c(C3CCCCC3)nc2cc1NC(=O)c1ccc(N(C)C)cc1	12.5 (≈ 28.8 µM)	–	–
CCCCOC(=O)Nc1cc2nc(C3CCCCC3)[nH]c2cc1N1CCCC1	0.39 (≈ 1.01 µM)	–	–
CCCOCC(=O)Nc1cc2nc(C3CCCCC3)[nH]c2cc1N(C)C	6.25 (≈ 17.4 µM)	< 50	–
CN(C)c1cc2[nH]c(C3CCCCC3)nc2cc1NC(=O)c1ccc(F)cc1F	0.31 (≈ 0.778 µM)	> 100	–
CN(C)c1cc2[nH]c(C3CCCCC3)nc2cc1NC(=O)c1cccs1	5 (≈ 13.6 µM)	> 100	–
CCCOCC(=O)Nc1cc2nc(C3CCCCC3)[nH]c2cc1N1CCCC1	12.5 (≈ 32.5 µM)	> 100	–
CN(C)c1cc2[nH]c(C3CCCCC3)nc2cc1NC(=O)c1ccc(OC(F)(F)F)cc1	0.16 (≈ 0.358 µM)	> 100	–
CN(C)c1cc2[nH]c(C3CCCCC3)nc2cc1NC(=O)OCc1ccccc1	0.16 (≈ 0.408 µM)	> 100	–
CCCc1ccc(C(=O)Nc2cc3nc(C4CCCCC4)[nH]c3cc2N(C)C)cc1	0.63 (≈ 1.56 µM)	> 100	–
CN(C)c1cc2[nH]c(C3CCCCC3)nc2cc1NC(=O)c1ccco1	6.25 (≈ 17.7 µM)	> 100	–
O=C(Nc1cc2nc(C3CCCCC3)[nH]c2cc1N1CCCC1)OCc1ccccc1	3.13 (≈ 7.48 µM)	–	–
CCN(CC)c1cc2[nH]c(C3CCCCC3)nc2cc1NC(=O)c1ccc(C)cc1	12.5 (≈ 30.9 µM)	> 100	–
CCN(CC)c1cc2[nH]c(C3CCCCC3)nc2cc1NC(=O)OCCOCCOC	12.5 (≈ 28.9 µM)	> 100	–
CCN(CC)c1cc2[nH]c(C3CCCCC3)nc2cc1NC(=O)c1ccc(F)cc1	> 100	> 100	–

Structure (SMILES)	MIC ([1]; H37Rv, 144 h) [µg/mL]	IC50 (Vero) [µg/mL]	MIC ([1]; W210, 144 h) [µg/mL]
CCCCNC(=O)Nc1cc2nc(C3CCCCC3)[nH]c2cc1N(C)C	6.25 (≈ 17.5 µM)	> 100	–
Cc1ccc(C(=O)Nc2cc3nc(C4CCCCC4)[nH]c3cc2N2CCCC2)cc1	3.13 (≈ 7.78 µM)	> 100	–
O=C(Nc1cc2nc(C3CCCCC3)[nH]c2cc1N1CCCC1)c1ccccc1	6.25 (≈ 16.1 µM)	> 100	–
CCCCOC(=O)Nc1cc2nc(C3CCCCC3)[nH]c2cc1N(CC)CC	–	> 100	1.25 (≈ 3.23 µM)
CCCOCC(=O)Nc1cc2nc(C3CCCCC3)[nH]c2cc1N(CC)CC	25 (≈ 64.7 µM)	> 100	–
CCCCOC(=O)Nc1cc2nc(C3CCCCC3)[nH]c2cc1N(CC)CCN(C)C	100 (≈ 233 µM)	> 100	–
CCc1ccc(C(=O)Nc2cc3nc(C4CCCCC4)[nH]c3cc2N(CC)CC)cc1	1.56 (≈ 3.73 µM)	> 100	–
C=Cc1cccc(C(=O)Nc2cc3nc(C4CCCCC4)[nH]c3cc2N(CC)CC)c1	25 (≈ 60 µM)	> 100	–
CN(C)c1cc2[nH]c(C3CCCCC3)nc2cc1NC(=O)c1ccc(C(C)(C)C)cc1	1.56 (≈ 3.73 µM)	> 100	–
CCCCOC(=O)Nc1cc2nc(C3CCCCC3)[nH]c2cc1N(CC)CCN(CC)CC	50 (≈ 109 µM)	> 50	–
O=C(NCc1ccccc1)Nc1cc2nc(C3CCCCC3)[nH]c2cc1N1CCCC1	25 (≈ 59.9 µM)	> 100	–
CCCNC(=O)Nc1cc2nc(C3CCCCC3)[nH]c2cc1N(CC)CC	> 100	> 100	–
CCN(CC)c1cc2[nH]c(C3CCCCC3)nc2cc1NC(=O)c1ccc(F)cc1F	> 100	> 100	–
CCOCCOC(=O)Nc1cc2nc(C3CCCCC3)[nH]c2cc1N(C)C	0.31 (≈ 0.828 µM)	> 100	–
CN(C)c1cc2[nH]c(C3CCCCC3)nc2cc1NC(=O)c1ccc(F)cc1	0.63 (≈ 1.66 µM)	> 100	–
CCOc1ccc(C(=O)Nc2cc3nc(C4CCCCC4)[nH]c3cc2N(CC)CC)cc1	> 100	> 100	–
CN(C)c1cc2[nH]c(C3CCCCC3)nc2cc1NC(=O)c1ccccc1	1.56 (≈ 4.3 µM)	> 100	–
CCCC(C)OC(=O)Nc1cc2nc(C3CCCCC3)[nH]c2cc1N(CC)CC (stereo not drawn)	> 50	> 100	–
CN(C)c1cc2[nH]c(C3CCCCC3)nc2cc1NC(=O)c1ccc(Br)cc1	0.31 (≈ 0.702 µM)	> 100	–
CCCCOC(=O)Nc1cc2nc(C3CCCCC3)[nH]c2cc1N(C)CCN(C)C	> 100	> 100	–
CCOCCOC(=O)Nc1cc2nc(C3CCCCC3)[nH]c2cc1N1CCCC1	1.56 (≈ 3.89 µM)	> 100	–

Structure (SMILES)	MIC ([1]; H37Rv, 144 h) [µg/mL]	IC50 (Vero) [µg/mL]	MIC ([1]; W210, 144 h) [µg/mL]
CN(C)c1cc2[nH]c(C3CCCCC3)nc2cc1NC(=O)c1ccc(OC(F)F)cc1	0.31 (≈ 0.723 µM)	> 100	–
CCCN(CCC)c1cc2[nH]c(C3CCCCC3)nc2cc1NC(=O)OCc1ccccc1	> 100	> 100	–
CN(C)c1cc2[nH]c(C3CCCCC3)nc2cc1NC(=O)c1cccc(Br)c1	3.13 (≈ 7.09 µM)	> 100	–
CCN(CC)c1cc2[nH]c(C3CCCCC3)nc2cc1NC(=O)c1cnccn1	10 (≈ 25.5 µM)	> 100	–
CCCCCC(=O)Nc1cc2nc(C3CCCCC3)[nH]c2cc1N1CCCC1	6.25 (≈ 16.3 µM)	> 100	–
CCCCNC(=O)Nc1cc2nc(C3CCCCC3)[nH]c2cc1N1CCCC1	25 (≈ 65.2 µM)	> 100	–
CCCNC(=O)Nc1cc2nc(C3CCCCC3)[nH]c2cc1N1CCCC1	100 (≈ 271 µM)	> 100	–
O=C(Nc1cc2nc(C3CCCCC3)[nH]c2cc1N1CCCC1)OCC(F)(F)F	0.31 (≈ 0.755 µM)	> 100	–
CCN(CC)c1cc2[nH]c(C3CCCCC3)nc2cc1NC(=O)c1ccc(OC)cc1	1.56 (≈ 3.71 µM)	–	–
COc1ccc(C(=O)Nc2cc3nc(C4CCCCC4)[nH]c3cc2N2CCCC2)cc1	6.25 (≈ 14.9 µM)	> 100	–
CCCCNC(=O)Nc1cc2nc(C3CCCCC3)[nH]c2cc1N(CC)CC	> 100	> 100	–
CCCCCC(=O)Nc1cc2nc(C3CCCCC3)[nH]c2cc1N(CC)CC	12.5 (≈ 32.5 µM)	–	–
NNC(=O)c1ccncc1 [ISONIAZID]	0.013 (≈ 0.0948 µM)	–	0.01 (≈ 0.0729 µM)
COc1ccc(CC(=O)Nc2cc3nc(C4CCCCC4)[nH]c3cc2N(C)C)cc1	> 100	> 100	–
CCN(CC)c1cc2[nH]c(C3CCCCC3)nc2cc1NC(=O)OCC(F)(F)F	1.56 (≈ 3.78 µM)	> 100	–
CCN(CC)c1cc2[nH]c(C3CCCCC3)nc2cc1NC(=O)c1ccc(OC(F)F)cc1	> 100	> 100	–
CCCCCC(=O)Nc1cc2nc(C3CCCCC3)[nH]c2cc1N(C)C	1.25 (≈ 3.51 µM)	> 100	–
CCN(CC)c1cc2[nH]c(C3CCCCC3)nc2cc1NC(=O)c1ccc(Br)cc1	100 (≈ 213 µM)	> 100	–
CCOCCOC(=O)Nc1cc2nc(C3CCCCC3)[nH]c2cc1N(CC)CC	1.56 (≈ 3.88 µM)	> 100	–
CCCc1ccc(C(=O)Nc2cc3nc(C4CCCCC4)[nH]c3cc2N(CC)CC)cc1	> 100	–	–
